The results in this text go back to ChEMBL document CHEMBL3526139, “Clinical pharmacokinetics, metabolism, and drug-drug interaction of carfilzomib” (Drug Metab Dispos, 2013).

Data set [1] is described as follows: Drug excretion in urine of iv dosed human patient with relapsed and refractory hematological malignancies assessed as morpholino-hPhe-Leu-Phe-Leu-diol metabolite formation administered on days 1, 2, 8, 9, 15 and 16 of 28-day cycle over 2 to 10 mins by LC-MS/MS analysis. The class given is ADME, organism-based. To be noted: in vivo.
A short description of data set [2]: Plasma clearance in human patient with relapsed solid tumor at 20 mg/m'2, iv administered on days 1, 2, 8, 9, 15 and 16 of 28-day cycle over 2 to 10 mins measured on day 16 of cycle 1 by LC-MS/MS analysis. The data set is classed as ADME, organism-based. The method in brief:
(§1)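 Patients with relapsed solid tumors (n=3) received carfilzomib IV at 20 mg/m2. Plasma was sampled on Days 1 and 16 of Cycle 1 before dosing, at end of administration, and at 5, 15, 30 min and 1, 2, 4 h after. Samples underwent solid phase extraction and LC-MS/MS with d10-carfilzomib internal standard over 0.100–200 ng/mL. Parameters were derived noncompartmentally (constant IV infusion model) from actual elapsed time from infusion start.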

The subject of data set [3] is Plasma. In words: Drug metabolism in plasma of iv dosed human patient with relapsed and refractory hematological malignancies assessed as morpholino-hPhe metabolite formation administered on days 1, 2, 8, 9, 15 and 16 of 28-day cycle over 2 to 10 mins by LC-MS/MS analysis. The data set is classed as ADME, organism-based. The following applies: in vivo.
Data set [4] deals with T1, Cytochrome P450 3A (Homo sapiens, UniProt P08684+P20815+Q9HB55+P24462). The data set can be described thus: Time-dependent inhibition of CYP3A in human liver microsomes assessed as midazolam 1'-hydroxylation using midazolam as substrate by LC-MS/MS analysis in presence of NADPH. The data set is classed as ADME. In short, it runs like this: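 HLM (1.25 mg/mL for midazolam) were preincubated in duplicate with carfilzomib 0, 0.5, 1, 3, 5, 8 µM plus an NADPH-generating system for 0–30 min. Mixtures were diluted 25-fold into pH 7.4 phosphate/MgCl2/EDTA buffer containing midazolam 40 µM and NADPH system for 5 min. Residual activity by LC-MS/MS gave KI and kinact.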

The next data set deals with CYP3A (Homo sapiens, UniProt P08684+P20815+P24462+Q9HB55). In words: Inhibition of CYP3A in human liver microsomes assessed as substrate metabolite formation using midazolam as substrate measured after 5 mins by LC-MS/MS analysis. The following applies: probe midazolam. The class given is ADME. In short, it runs like this:
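Pooled HLM from 16 donors were incubated at 37°C in duplicate with carfilzomib 0.01–10 µM and probe substrate at about its Km. Substrates were phenacetin, amodiaquine, diclofenac, S-mephenytoin, dextromethorphan, testosterone and midazolam. Protein was 0.1 mg/mL, or 0.05 mg/mL with midazolam. Reactions ran 5 min without preincubation, then were quenched with acetonitrile. Metabolites were measured by LC-MS/MS relative to 0.5% acetonitrile controls.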

The target in data set [5] is T1, Cytochrome P450 3A. In words: Drug metabolism in pooled human hepatocytes assessed as disapperance rate at 1 uM by LC-MS/MS analysis in presence of 10 uM CYP3A inhibitor ketoconazole. The data set is classed as ADME, cell-based, Hepatocyte. The method in brief:
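Pooled human hepatocytes in suspension (~0.5 x 10^6 viable cells/mL) were incubated with 1 µM carfilzomib at 37°C under 5% CO2, with or without isoform-selective CYP chemical inhibitors. Reactions were quenched with acetonitrile at 0, 15, 30, 60 and 120 min. Carfilzomib was quantified by non-validated LC-MS/MS after protein precipitation.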

Data set [6] can be described thus: AUC infinity in human patient with relapsed solid tumor at 20 mg/m'2, iv administered on days 1, 2, 8, 9, 15 and 16 of 28-day cycle over 2 to 10 mins measured on day 16 of cycle 1 by LC-MS/MS analysis. The data set is classed as ADME, organism-based. Also on record: time infinity, route intravenous. To be noted: plasma. In short, it runs like this:
as §1

Data set [7] can be described thus: Cmax in human patient with relapsed solid tumor at 20 mg/m'2, iv administered on days 1, 2, 8, 9 15 and 16 of 28-day cycle over 2 to 10 mins measured on day 1 of cycle 1 by LC-MS/MS analysis. The data set is classed as ADME, organism-based. Details: route intravenous; call rule not given here. To be noted: in vivo. In short, it runs like this: as §1
Data set [8] relates to Plasma. In words: Drug metabolism in plasma of human multiple myeloma patient assessed as morpholino-hPhe-Leu metabolite formation at 15 mg/m'2, iv administered as single dose measured within first 30 mins after end of drug infusion by LC-MS/MS analysis. The class given is ADME, organism-based. The following applies: in vivo, 0.5 h. The method in brief: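 Patients with multiple myeloma received a single 15 mg/m2 carfilzomib dose. Plasma was sampled pre-dose, at end of infusion, at 5, 15, 30 min and at 1, 1.5, 2, 4, 6, 24 h. Samples were protein-precipitated and analyzed by LC-MS/MS (metabolites 0.500–500 ng/mL) with deuterated internal standards.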

Data set [9] has as its system Plasma. In words: Drug metabolism in plasma of iv dosed human patient with relapsed and refractory hematological malignancies assessed as morpholino-hPhe-Leu metabolite formation administered on days 1, 2, 8, 9, 15 and 16 of 28-day cycle over 2 to 10 mins by LC-MS/MS analysis. The following applies: in vivo. The data set is classed as ADME, organism-based.
Another data set concerns the target Cytochrome P450 2C9 (Homo sapiens, UniProt P11712). The data set can be described thus: Drug metabolism in pooled human hepatocytes assessed as disapperance rate at 1 uM by LC-MS/MS analysis in presence of 10 uM CYP2C9 inhibitor sulfaphenazole.
A further data set has as its target T2, Cytochrome P450 1A2 (Homo sapiens, UniProt P05177).
T2 sequence (P05177 whole entry): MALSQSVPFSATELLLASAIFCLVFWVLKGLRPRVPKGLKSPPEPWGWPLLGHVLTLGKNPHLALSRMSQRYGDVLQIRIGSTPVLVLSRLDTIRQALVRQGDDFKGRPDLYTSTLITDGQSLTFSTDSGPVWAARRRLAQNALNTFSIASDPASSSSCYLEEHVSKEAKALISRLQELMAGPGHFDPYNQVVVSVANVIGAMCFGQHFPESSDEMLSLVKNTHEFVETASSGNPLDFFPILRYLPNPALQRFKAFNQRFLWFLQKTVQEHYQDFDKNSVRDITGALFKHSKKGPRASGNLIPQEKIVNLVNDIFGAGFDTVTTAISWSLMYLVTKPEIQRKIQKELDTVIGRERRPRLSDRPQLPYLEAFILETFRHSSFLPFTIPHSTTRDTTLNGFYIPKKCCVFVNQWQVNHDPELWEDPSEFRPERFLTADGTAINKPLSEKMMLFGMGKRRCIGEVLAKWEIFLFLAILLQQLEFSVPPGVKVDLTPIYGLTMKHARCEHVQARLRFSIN
The data set can be described thus: Decrease in CYP1A2 activity in human hepatocytes assessed as acetaminophenol formation using phenacetin as substrate at 2.5 uM incubated for 3 days prior to substrate challenge for 60 mins by LC-MS/MS analysis. The data set is classed as ADME, cell-based, Hepatocyte. To be noted: 1 h. The method in brief: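 Hepatocytes from 3 donors were plated on collagen I and cultured 2 days, then treated 3 days with carfilzomib (0.1–2.5 µM), 0.08% DMSO, rifampicin 20 µM or β-naphthoflavone 20 µM, renewed daily. Cells were then incubated in serum-free medium in triplicate with testosterone 200 µM (CYP3A, 30 min, 6β-hydroxytestosterone) or phenacetin 100 µM (CYP1A2, 60 min, acetaminophenol). Products were measured by LC-MS/MS and expressed relative to DMSO.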

Chain of Cytochrome P450 2C9 (P11712 whole entry, looked up): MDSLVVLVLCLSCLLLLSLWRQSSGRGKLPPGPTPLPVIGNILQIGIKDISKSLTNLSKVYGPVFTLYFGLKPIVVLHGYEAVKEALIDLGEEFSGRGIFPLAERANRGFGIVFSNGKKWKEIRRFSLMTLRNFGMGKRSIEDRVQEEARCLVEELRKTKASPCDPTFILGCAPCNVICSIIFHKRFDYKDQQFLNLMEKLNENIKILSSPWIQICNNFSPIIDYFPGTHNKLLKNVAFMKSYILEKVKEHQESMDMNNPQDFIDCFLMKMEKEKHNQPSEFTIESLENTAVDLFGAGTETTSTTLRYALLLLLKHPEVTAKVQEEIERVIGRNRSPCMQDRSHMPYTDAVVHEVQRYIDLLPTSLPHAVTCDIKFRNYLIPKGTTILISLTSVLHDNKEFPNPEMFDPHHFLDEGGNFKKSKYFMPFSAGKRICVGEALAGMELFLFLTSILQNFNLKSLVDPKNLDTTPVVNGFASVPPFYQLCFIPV

As for `CC(C)C[C@H](NC(=O)[C@H](CCc1ccccc1)NC(=O)CN1CCOCC1)C(=O)N[C@@H](Cc1ccccc1)C(=O)N[C@@H](CC(C)C)C(=O)[C@@]1(C)CO1` [CARFILZOMIB], the Drug excretion entry in [1] is reported as “metabolite_detected”. For the same compound, the clearance in data set [2] was 2270 mL/min. Also, the Drug metabolism entry in the data set on Plasma [3] is “metabolite_detected”; at Cytochrome P450 3A [5] it was 0.012 min⁻¹; with Plasma [8], “metabolite_detected”; in the data set on Plasma [9] it was “metabolite_detected”; at Cytochrome P450 2C9, 0.0073 min⁻¹. Also, the “inhibition (INH)” value is recorded as “Active” on Cytochrome P450 3A [4] and “Dose-dependent effect” at Cytochrome P450 1A2. At CYP3A, the IC50 at 5 min was 1.7 µM. In addition, in data set [6], the AUC(0-inf) is 0.301 µg·h/mL. Also, in data set [7], the Cmax was determined as 2.76 µg/mL.

A word on the clearance: it is a measure of how efficiently the substance is removed, as volume per time. Read a high clearance as efficient removal. Usually IC50 stands for the midpoint of a concentration-inhibition curve. The term AUC(0-inf) denotes total exposure, with the tail of the curve extrapolated. A high value points to more exposure. In general, Cmax refers to the maximum level reached in the sampled fluid or tissue.
